Active and inactive are the calls of the source. No cut-off for these calls is given here.
Experiments:
[1] = biological target: Phosphatidylinositol 4,5-bisphosphate 3-kinase catalytic subunit gamma isoform (Homo sapiens, UniProt P48736); assay: Inhibition of recombinant PI3Kgamma
Method in brief: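 Luminescence kinase assay with recombinant PI3K p120 gamma (250-500 ng/well), ambient temperature, in 20 mM Tris pH 7.4, 4 mM MgCl2, 10 mM NaCl, 50 µM PIP2 substrate. Compound added in DMSO at 100 to 0.001 µM final. ATP added from a 3 µM stock. Stopped after 90 min with Kinase-Glo and read by luminescence. IC50 from nonlinear curve fit.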

[2] = AUC (0 to infinity) in Sprague-Dawley rat at 5.0 mg/kg, iv; type: ADME, organism-based; parameters: time infinity, dose 5 mg/kg, route intravenous; settings: plasma
Method in brief: (§1)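 Male Sprague-Dawley rats (200-250 g, N = 5 per dose) given a single iv tail bolus in aqueous 9.5% Captisol. Serial plasma was taken via jugular catheter from 5 min to 24 h. Samples were acetonitrile-extracted with internal standard and quantified by LC/MS/MS (calibration 1-10 000 ng/mL). AUC(0-inf) came from noncompartmental analysis.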

[3] = Clearance in Sprague-Dawley rat at 5.0 mg/kg, iv; type: ADME, organism-based; parameters: dose 5 mg/kg, route intravenous; settings: in vivo
Method in brief: (§2)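 Male Sprague-Dawley rats (200-250 g, N = 5 per dose) were given a single iv tail bolus of 0.5 or 5 mg/kg in aqueous 9.5% Captisol. Jugular-catheter blood was drawn at 5, 15, 30 min and 1, 2, 4, 6, 8, 24 h. Plasma was acetonitrile-extracted and quantified by LC/MS/MS (calibration 1-10 000 ng/mL). Parameters were derived noncompartmentally, with CL = dose/AUC(0-inf) and Vdss = CL × MRT.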

[4] = Cmax in Sprague-Dawley rat at 0.5 mg/kg, iv; type: ADME, organism-based; parameters: dose 0.5 mg/kg, route intravenous; settings: in vivo; method in brief: as §2
[5] = biological target: RAC-alpha serine/threonine-protein kinase (Homo sapiens) (UniProt P31749); assay: Inhibition of FGF-induced AKT phosphorylation in HUVEC cells by Western blot at 10 uM; type: cell-based
Method in brief: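 Serum-starved HUVECs were pretreated for 15 min with compound (0.125-10 µM) or vehicle, then stimulated for 5 min with 20 ng/mL recombinant bFGF. Cells were lysed in RIPA, protein was normalized by BCA, and lysates were run on SDS-PAGE. Blots were probed for phospho-Akt, stripped, and reprobed for total Akt.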

[6] = biological target: Serine/threonine-protein kinase mTOR (Homo sapiens) (UniProt P42345); assay: Inhibition of VEGF-induced phosphorylation of mTOR at 10 uM
Method in brief: (§3)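 HUVECs (passage 2-4) were serum-starved for 4 h in EBM-2, then exposed for 10 min to 20 ng/mL recombinant human VEGF with or without 10 µM compound in DMSO. Cells were PBS-rinsed and lysed in RIPA, and lysates were normalized by BCA. Samples were screened externally by Western-blot-based antibody panels covering 73 phosphorylated kinases.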

[7] = Clearance in Sprague-Dawley rat at 0.5 mg/kg, iv; type: ADME, organism-based; parameters: dose 0.5 mg/kg, route intravenous; settings: in vivo; method in brief: as §2
[8] = Half life in Sprague-Dawley rat at 0.5 mg/kg, iv; type: ADME, organism-based; parameters: dose 0.5 mg/kg, route intravenous; settings: in vivo; method in brief: as §2
[9] = biological target: Ribosomal protein S6 kinase beta-1 (Homo sapiens) (UniProt P23443); assay: Inhibition of VEGF-induced phosphorylation of p70S6 at 10 uM; method in brief: as §3
[10] = Volume of distribution at steady state in Sprague-Dawley rat at 0.5 mg/kg, iv; type: ADME, organism-based; parameters: dose 0.5 mg/kg, route intravenous; settings: in vivo, read-out: Vdss; method in brief: as §2
[11] = Cmax in Sprague-Dawley rat at 5.0 mg/kg, iv; type: ADME, organism-based; parameters: dose 5 mg/kg, route intravenous; settings: in vivo; method in brief: as §2
[12] = Volume of distribution at steady state in Sprague-Dawley rat at 5.0 mg/kg, iv; type: ADME, organism-based; parameters: dose 5 mg/kg, route intravenous; settings: in vivo, read-out: Vdss; method in brief: as §2
[13] = Plasma concentration in Sprague-Dawley rat at 5.0 mg/kg, iv; type: ADME, organism-based; parameters: dose 5 mg/kg, route intravenous; method in brief: as §2
[14] = Plasma concentration in Sprague-Dawley rat at 0.5 mg/kg, iv; type: ADME, organism-based; parameters: dose 0.5 mg/kg, route intravenous; method in brief: as §2
HUVEC = assay: Inhibition of VEGF-induced VE-cadherin phosphorylation in HUVEC cells by Western blot at 10 uM; type: cell-based; settings: Homo sapiens
Method in brief: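 Serum-starved HUVECs were pretreated for 15 min with compound (0.125-10 µM) or vehicle, then given 20 ng/mL recombinant VEGF for 5 min. RIPA lysates were loaded at equal protein (BCA, with β-actin as loading control) on SDS-PAGE. Blots were probed for phospho-VE-cadherin, stripped, and reprobed for total VE-cadherin.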

[15] = Half life in Sprague-Dawley rat at 5.0 mg/kg, iv; type: ADME, organism-based; parameters: dose 5 mg/kg, route intravenous; settings: in vivo; method in brief: as §2
[16] = AUC (0 to infinity) in Sprague-Dawley rat at 0.5 mg/kg, iv; type: ADME, organism-based; parameters: time infinity, dose 0.5 mg/kg, route intravenous; settings: plasma; method in brief: as §1

Chain of RAC-alpha serine/threonine-protein kinase (Homo sapiens) (P31749 whole entry): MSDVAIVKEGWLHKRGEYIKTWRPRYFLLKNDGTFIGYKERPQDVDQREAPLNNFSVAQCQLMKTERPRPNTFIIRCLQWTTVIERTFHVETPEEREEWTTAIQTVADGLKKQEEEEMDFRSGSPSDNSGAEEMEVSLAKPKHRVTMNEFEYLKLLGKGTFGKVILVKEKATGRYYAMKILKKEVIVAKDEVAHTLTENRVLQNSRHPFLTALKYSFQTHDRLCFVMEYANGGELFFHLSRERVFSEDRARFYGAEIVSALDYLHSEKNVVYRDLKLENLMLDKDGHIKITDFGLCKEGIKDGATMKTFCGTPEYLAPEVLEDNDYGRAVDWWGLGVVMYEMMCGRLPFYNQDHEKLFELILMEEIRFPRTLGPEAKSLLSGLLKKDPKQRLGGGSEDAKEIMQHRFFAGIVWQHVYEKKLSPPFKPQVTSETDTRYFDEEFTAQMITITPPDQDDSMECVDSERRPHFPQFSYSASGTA
Chain of Ribosomal protein S6 kinase beta-1 (Homo sapiens) (P23443 whole entry, looked up): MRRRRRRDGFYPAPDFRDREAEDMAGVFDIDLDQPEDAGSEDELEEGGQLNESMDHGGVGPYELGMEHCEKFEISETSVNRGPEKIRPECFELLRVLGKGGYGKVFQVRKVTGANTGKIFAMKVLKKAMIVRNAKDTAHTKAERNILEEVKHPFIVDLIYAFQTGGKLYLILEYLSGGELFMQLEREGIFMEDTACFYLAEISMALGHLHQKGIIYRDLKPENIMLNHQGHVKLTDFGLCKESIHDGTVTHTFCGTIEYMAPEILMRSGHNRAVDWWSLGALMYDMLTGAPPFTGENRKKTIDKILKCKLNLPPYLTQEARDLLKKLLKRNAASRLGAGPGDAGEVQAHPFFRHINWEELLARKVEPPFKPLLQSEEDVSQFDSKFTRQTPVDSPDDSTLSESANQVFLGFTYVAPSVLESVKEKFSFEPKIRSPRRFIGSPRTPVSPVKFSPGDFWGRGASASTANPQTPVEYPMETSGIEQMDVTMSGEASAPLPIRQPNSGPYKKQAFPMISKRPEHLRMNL

Compound	IC50 [1]	Activity [1]	further results
Oc1cccc(-c2nc3cncnc3nc2-c2cccc(O)c2)c1	9 µM	–	–
Nc1nc(N)c2nc(-c3ccc(O)cc3)cnc2n1	1.2 µM	–	–
Nc1cncc2nc(-c3cccc(O)c3)c(-c3cccc(O)c3)nc12	–	inactive	–
Oc1cccc(-c2nc3nc(NCCCN4CCOCC4)nc(NCCCN4CCOCC4)c3nc2-c2cccc(O)c2)c1	–	inactive	–
Nc1nc(N)c2nc(-c3cccc(OCC(O)CO)c3)c(-c3cccc(OCC(O)CO)c3)nc2n1 (stereo unspecified)	32.7 µM	–	–
Nc1ccc2nc(-c3ccc(O)c(O)c3)c(-c3ccc(O)c(O)c3)nc2n1	–	inactive	–
Nc1nc(N)c2ncc(-c3cccc(O)c3)nc2n1	3 µM	–	–
Nc1nc(N)c2ncc(-c3ccc(O)cc3)nc2n1	4.7 µM	–	–
Nc1ncnc2nc(-c3ccc(O)c(O)c3)cnc12	5.1 µM	–	–
Nc1nc(N)c2nc(-c3ccccc3)c(-c3ccccc3)nc2n1	8.5 µM	–	–
CCN(CC)CCOc1cccc(-c2nc3nc(N)nc(N)c3nc2-c2cccc(OCCN(CC)CC)c2)c1	–	inactive	–
Nc1nc(NCCCN2CCOCC2)c2nc(-c3cccc(O)c3)c(-c3cccc(O)c3)nc2n1	51 µM	–	–
Nc1ccc2nc(-c3cccc(O)c3)c(-c3cccc(O)c3)nc2n1	–	inactive	–
Nc1ncnc2nc(-c3cccc(O)c3)c(-c3cccc(O)c3)nc12	4 µM	–	–
Nc1cncc2nc(-c3ccc(O)cc3)c(-c3ccc(O)cc3)nc12	–	inactive	–
CCOP(=O)(OCC)Oc1cccc(-c2nc3nc(N)nc(N)c3nc2-c2cccc(OP(=O)(OCC)OCC)c2)c1	–	inactive	–
Nc1ncnc2nc(-c3ccc(O)cc3)c(-c3ccc(O)cc3)nc12	4 µM	–	–
Nc1ccc2nc(-c3ccc(O)cc3)c(-c3ccc(O)cc3)nc2n1	–	inactive	–
Nc1nc(N)c2nc(-c3ccc(O)cc3)c(-c3ccc(O)cc3)nc2n1	2.7 µM	–	–
Nc1nc(N)c2nc(-c3cccc(O)c3)c(-c3cccc(O)c3)nc2n1 [TG100-115]	–	–	AUC(0-inf) [2]: 1.38 µg·h/mL; clearance [3]: 3.96 L/h/kg; Cmax [4]: 0.363 µg/mL; Activity [5]: Dose-dependent effect; Activity [6]: Active; clearance [7]: 4.26 L/h/kg; half-life [8]: 24 min; Activity [9]: Active; Vd [10]: 2.3 L/kg; Cmax [11]: 3.33 µg/mL; Vd [12]: 4.4 L/kg; C0 [13]: 7.73 µg/mL; C0 [14]: 0.713 µg/mL; Activity (HUVEC): Active; half-life [15]: 48 min; AUC(0-inf) [16]: 0.124 µg·h/mL
Oc1cccc(-c2nc3nc(O)nc(O)c3nc2-c2cccc(O)c2)c1	46 µM	–	–
Nc1ccc2nc(-c3cccc(O)c3)c(-c3cccc(O)c3)nc2c1	17 µM	–	–
COc1cccc(-c2nc3nc(N)nc(N)c3nc2-c2cccc(OC)c2)c1	12.6 µM	–	–
Nc1ncnc2ncc(-c3ccc(O)c(O)c3)nc12	1.3 µM	–	–
Nc1nc(N)c2ncc(-c3ccc(O)c(O)c3)nc2n1	5.9 µM	–	–
Nc1nc(N)c2nc(-c3ccc(O)c(O)c3)cnc2n1	0.195 µM	–	–
